Test results taken from ChEMBL document CHEMBL4673245, “Discovery of AZD9833, a Potent and Orally Bioavailable Selective Estrogen Receptor Degrader and Antagonist” (J Med Chem, 2020).
The source made the active and inactive calls. The calls are words filed in the database; no cut-off is given here.

Experiments:
[1] = Dissociation constant, dibasic pKa of compound in 0.1 M potassium chloride in presence of azetidine by UV-vis spectroscopy; assay type: physicochemical
[2] = Clearance in rat at 0.5 mg/kg, iv or 1 mg/kg, po; assay type: ADME, organism-based; conditions: in vivo
Method in brief: (§1)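 Rat PK: single IV dose 0.5 mg/kg and oral dose 1 mg/kg, formulated in 5% DMSO:95% hydroxypropyl-β-cyclodextrin (30% w/v), dosed at 1 mL/kg IV and 4 mL/kg PO.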

Cytochrome P450 1A2 = biological target: T1, Cytochrome P450 1A2 (Homo sapiens, UniProt P05177); assay: Inhibition of CYP1A2 in human liver microsomes; assay type: ADME; conditions: human, microsomes
T1 sequence (P05177 whole entry): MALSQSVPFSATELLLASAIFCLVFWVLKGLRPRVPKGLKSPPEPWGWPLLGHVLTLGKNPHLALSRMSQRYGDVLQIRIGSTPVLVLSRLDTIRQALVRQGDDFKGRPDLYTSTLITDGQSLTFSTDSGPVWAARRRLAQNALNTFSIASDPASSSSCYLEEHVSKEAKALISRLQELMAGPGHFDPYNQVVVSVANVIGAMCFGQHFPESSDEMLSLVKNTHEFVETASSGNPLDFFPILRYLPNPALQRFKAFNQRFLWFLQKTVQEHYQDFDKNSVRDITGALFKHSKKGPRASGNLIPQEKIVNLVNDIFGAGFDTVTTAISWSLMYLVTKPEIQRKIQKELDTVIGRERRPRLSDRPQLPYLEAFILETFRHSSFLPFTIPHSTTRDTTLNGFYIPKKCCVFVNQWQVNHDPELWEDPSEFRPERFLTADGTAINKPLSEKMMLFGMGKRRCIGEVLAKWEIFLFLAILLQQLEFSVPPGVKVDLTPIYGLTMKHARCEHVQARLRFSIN
Method in brief: (§2)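 High-throughput human liver microsome panel of five CYP isoforms; inhibition reported as IC50.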

Cytochrome P450 3A4 = Cytochrome P450 3A4 (Homo sapiens, UniProt P08684); assay: Inhibition of CYP3A4 in human liver microsomes; assay type: ADME; method in brief: as §2
Chain of Cytochrome P450 3A4 (P08684 whole entry): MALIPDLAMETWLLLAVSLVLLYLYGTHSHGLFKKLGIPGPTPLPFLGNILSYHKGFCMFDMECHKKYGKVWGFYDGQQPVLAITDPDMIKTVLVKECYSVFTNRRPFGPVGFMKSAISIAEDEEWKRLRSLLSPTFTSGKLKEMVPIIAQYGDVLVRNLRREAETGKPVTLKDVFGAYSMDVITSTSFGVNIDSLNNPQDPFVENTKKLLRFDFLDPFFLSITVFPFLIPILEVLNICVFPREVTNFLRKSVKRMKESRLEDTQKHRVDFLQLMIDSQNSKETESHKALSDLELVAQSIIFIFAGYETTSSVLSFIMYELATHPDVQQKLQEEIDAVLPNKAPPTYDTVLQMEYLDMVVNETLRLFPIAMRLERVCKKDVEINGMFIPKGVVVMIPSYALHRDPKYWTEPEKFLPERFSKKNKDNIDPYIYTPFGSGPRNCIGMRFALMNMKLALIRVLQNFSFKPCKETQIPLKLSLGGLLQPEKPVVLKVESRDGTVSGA

[3] = Volume of distribution at steady state in rat at 0.5 mg/kg, iv or 1 mg/kg, po; assay type: ADME, organism-based; conditions: in vivo, read-out: Vdss
Method in brief: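 Rat dosed IV at 0.5 mg/kg and PO at 1 mg/kg, both formulated in 5% DMSO:95% hydroxypropyl-β-cyclodextrin (30% w/v), at 1 mL/kg IV and 4 mL/kg PO. Vdss (L/kg) derived from the pharmacokinetic profile after dosing.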

[4] = biological target: T2, Estrogen receptor (Homo sapiens) (UniProt P03372); assay: Induction of ERalpha degradation in human CAMA1 cells assessed as decrease in ER-alpha level at 0.1 uM by Western blot analysis relative to fulvestrant; assay type: cell-based; parameters: scale not given: the % may be the effect or the level left; conditions: CAMA-1
T2 sequence (whole entry): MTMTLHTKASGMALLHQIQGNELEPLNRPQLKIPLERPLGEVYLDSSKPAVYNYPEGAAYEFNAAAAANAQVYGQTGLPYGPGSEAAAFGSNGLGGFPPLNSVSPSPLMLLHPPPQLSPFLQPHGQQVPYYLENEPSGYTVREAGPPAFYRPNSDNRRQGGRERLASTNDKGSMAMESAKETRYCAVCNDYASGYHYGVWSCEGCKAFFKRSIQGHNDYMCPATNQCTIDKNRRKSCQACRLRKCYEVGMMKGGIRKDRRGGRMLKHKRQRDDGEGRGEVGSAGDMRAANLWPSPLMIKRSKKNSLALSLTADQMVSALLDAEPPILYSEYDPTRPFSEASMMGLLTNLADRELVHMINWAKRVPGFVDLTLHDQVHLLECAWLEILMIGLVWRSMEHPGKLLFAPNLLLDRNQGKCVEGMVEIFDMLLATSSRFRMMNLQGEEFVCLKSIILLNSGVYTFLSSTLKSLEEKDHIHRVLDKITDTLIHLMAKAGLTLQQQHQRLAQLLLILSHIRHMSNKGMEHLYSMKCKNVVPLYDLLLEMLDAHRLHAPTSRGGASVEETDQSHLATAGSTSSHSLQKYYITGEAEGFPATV
Method in brief: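 Western blot for ERα in MCF-7 and CAMA-1 cells after treatment at 0.1 µM. ER level is expressed as % degradation relative to fulvestrant, from a single experiment (n = 1).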

[5] = Solubility of compound in phosphate buffer at pH 7.4 incubated for 24 hrs at 25 degree C; assay type: physicochemical
Method in brief: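 Aqueous phosphate buffer pH 7.4, compound added from DMSO stock, equilibrated 24 h at 25 °C.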

[6] = Fraction unbound in rat plasma; assay type: ADME, cell-free
Cytochrome P450 2C19 = Cytochrome P450 2C19 (Homo sapiens, UniProt P33261); assay: Inhibition of CYP2C19 in human liver microsomes; assay type: ADME; conditions: human, microsomes; method in brief: as §2
Chain of Cytochrome P450 2C19 (P33261 whole entry): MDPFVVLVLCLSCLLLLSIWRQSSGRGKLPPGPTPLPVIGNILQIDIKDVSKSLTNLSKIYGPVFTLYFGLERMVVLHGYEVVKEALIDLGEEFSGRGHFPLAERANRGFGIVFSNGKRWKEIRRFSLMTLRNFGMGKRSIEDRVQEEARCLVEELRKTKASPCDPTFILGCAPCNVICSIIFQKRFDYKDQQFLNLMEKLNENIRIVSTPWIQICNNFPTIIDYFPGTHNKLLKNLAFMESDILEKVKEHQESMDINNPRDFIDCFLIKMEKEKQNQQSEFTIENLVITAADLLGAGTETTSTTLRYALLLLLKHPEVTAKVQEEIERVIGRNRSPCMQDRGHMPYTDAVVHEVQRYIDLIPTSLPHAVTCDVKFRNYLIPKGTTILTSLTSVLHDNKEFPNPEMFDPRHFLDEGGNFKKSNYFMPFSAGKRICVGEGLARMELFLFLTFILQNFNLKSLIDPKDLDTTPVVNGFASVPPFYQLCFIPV

[7] = Oral bioavailability in rat at 1 mg/kg; assay type: ADME, organism-based; conditions: in vivo; method in brief: as §1
Cytochrome P450 2D6 = Cytochrome P450 2D6 (Homo sapiens, UniProt P10635); assay: Inhibition of CYP2D6 in human liver microsomes; assay type: ADME; method in brief: as §2
Chain of Cytochrome P450 2D6 (P10635 whole entry): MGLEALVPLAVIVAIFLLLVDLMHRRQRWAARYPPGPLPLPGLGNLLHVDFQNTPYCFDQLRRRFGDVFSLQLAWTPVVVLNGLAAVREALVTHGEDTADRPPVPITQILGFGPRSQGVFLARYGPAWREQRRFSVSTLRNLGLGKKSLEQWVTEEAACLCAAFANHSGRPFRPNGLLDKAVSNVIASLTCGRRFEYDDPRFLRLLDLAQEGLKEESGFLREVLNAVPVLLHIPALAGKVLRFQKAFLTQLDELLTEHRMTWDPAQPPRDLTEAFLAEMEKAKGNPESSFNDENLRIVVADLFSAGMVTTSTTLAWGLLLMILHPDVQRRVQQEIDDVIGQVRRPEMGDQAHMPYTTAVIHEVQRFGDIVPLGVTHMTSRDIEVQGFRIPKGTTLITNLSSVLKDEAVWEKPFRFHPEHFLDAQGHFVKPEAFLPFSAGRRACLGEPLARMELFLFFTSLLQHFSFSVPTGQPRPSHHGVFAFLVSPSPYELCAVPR

[8] = biological target: T2, Estrogen receptor (Homo sapiens); assay: Induction of ERalpha degradation in human MCF7 cells assessed as decrease in ER-alpha level at 0.1 uM by Western blot analysis relative to fulvestrant; assay type: cell-based; parameters: scale not given: the % may be the effect or the level left
[9] = Dissociation constant, dibasic pKa of compound in 0.1 M potassium chloride in presence of piperidine by UV-vis spectroscopy; assay type: physicochemical
Cytochrome P450 2C9 = Cytochrome P450 2C9 (Homo sapiens, UniProt P11712); assay: Inhibition of CYP2C9 in human liver microsomes; assay type: ADME; conditions: human, microsomes; method in brief: as §2
Chain of Cytochrome P450 2C9 (P11712 whole entry): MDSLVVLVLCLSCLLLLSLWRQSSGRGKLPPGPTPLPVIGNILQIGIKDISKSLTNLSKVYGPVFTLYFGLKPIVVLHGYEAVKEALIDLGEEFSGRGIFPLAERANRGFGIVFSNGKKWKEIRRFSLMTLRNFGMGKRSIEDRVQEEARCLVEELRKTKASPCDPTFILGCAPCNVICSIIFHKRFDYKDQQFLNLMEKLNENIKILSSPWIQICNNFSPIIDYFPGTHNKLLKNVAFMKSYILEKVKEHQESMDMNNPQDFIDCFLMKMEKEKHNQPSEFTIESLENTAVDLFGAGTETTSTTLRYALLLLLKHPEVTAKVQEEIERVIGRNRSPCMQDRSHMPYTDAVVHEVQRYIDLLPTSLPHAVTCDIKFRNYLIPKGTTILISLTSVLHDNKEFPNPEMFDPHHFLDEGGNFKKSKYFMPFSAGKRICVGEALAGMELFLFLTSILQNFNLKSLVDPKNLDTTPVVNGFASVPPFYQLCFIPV

[10] = Fraction unbound in human plasma by equilibrium dialysis method; assay type: ADME, cell-free
Method in brief: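 Fraction unbound measured from DMSO stock by equilibrium dialysis in 10% human plasma.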

[11] = Fraction unbound in dog plasma; assay type: ADME, cell-free, Canis lupus familiaris
Estrogen receptor [12] = biological target: T3, Estrogen receptor (Homo sapiens, UniProt P03372); assay: Induction of ERalpha degradation in human MCF7 cells assessed as decrease in ER-alpha level incubated for 18 to 24 hrs by Alexa fluor 488/Hoechst staining based immunofluorescence imaging analysis; assay type: cell-based
T3 sequence (P03372 whole entry): T2 sequence (whole entry)
Method in brief: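 ER degradation in MCF-7 cells via cellular degradation assay; n ≥ 2, degradation also expressed as %Dmax relative to fulvestrant.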

[13] = Fraction unbound in mouse plasma; assay type: ADME, cell-free
Estrogen receptor [14] = biological target: T3, Estrogen receptor; assay: Displacement of fluormone ES2 green reagent from human GST-tagged ERalpha LBD (282 to 595 residues) expressed in baculovirus infected insect cells incubated for 1 hrs by TR-FRET Lanthascreen assay
[15] = biological target: T2, Estrogen receptor (Homo sapiens); assay: Induction of ERalpha degradation in human MCF7 cells assessed as maximum degradation incubated for 18 to 24 hrs by Alexa fluor 488/Hoechst staining based immunofluorescence imaging analysis relative to fulvestrant; assay type: cell-based; conditions: time lower […], time upper […]
[16] = Half-life in rat at 0.5 mg/kg, iv or 1 mg/kg, po; assay type: ADME, organism-based; conditions: in vivo; method in brief: as §1
[17] = Intrinsic clearance in rat hepatocytes assessed per million cells; assay type: ADME, cell-based, Hepatocyte; conditions: read-out: CLH
Method in brief: (§3)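 Hepatocyte intrinsic clearance measured from DMSO stock in isolated hepatocytes diluted to 1x10⁶ cells/mL; rate expressed as µl/min/10⁶ cells.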

[18] = Lipophilicity, log D of the compound in buffer and octanol at pH 7.4 by shake flask method; assay type: physicochemical
Method in brief: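 logD at pH 7.4 by shake flask, buffer/octanol volume ratio 100:1.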

[19] = Intrinsic clearance in human hepatocytes assessed per million cells; assay type: ADME, cell-based, Hepatocyte; conditions: read-out: CLH; method in brief: as §3
MCF7 = assay: Antitumor activity against human […] cells xenografted in CB17 SCID mouse assessed as tumor regression at 5 mg, po administered via gavage three times a week for 21 days; assay type: functional, organism-based; conditions: time 21.0 day
Mus musculus = assay: In vivo antagonist activity at ERalpha in human MCF7 cells xenografted CB17 SCID mouse assessed as decrease in PR expression level at 5 mg, po administered via gavage three times a week for 21 days measured 24 hrs post last dose by Western blot analysis; assay type: functional, organism-based; conditions: time 21.0 day
[20] = biological target: Voltage-gated inwardly rectifying potassium channel KCNH2 (Homo sapiens, UniProt Q12809); assay: Inhibition of human ERG by plate-based planar patch clamp technique
Chain of Voltage-gated inwardly rectifying potassium channel KCNH2 (Q12809 whole entry): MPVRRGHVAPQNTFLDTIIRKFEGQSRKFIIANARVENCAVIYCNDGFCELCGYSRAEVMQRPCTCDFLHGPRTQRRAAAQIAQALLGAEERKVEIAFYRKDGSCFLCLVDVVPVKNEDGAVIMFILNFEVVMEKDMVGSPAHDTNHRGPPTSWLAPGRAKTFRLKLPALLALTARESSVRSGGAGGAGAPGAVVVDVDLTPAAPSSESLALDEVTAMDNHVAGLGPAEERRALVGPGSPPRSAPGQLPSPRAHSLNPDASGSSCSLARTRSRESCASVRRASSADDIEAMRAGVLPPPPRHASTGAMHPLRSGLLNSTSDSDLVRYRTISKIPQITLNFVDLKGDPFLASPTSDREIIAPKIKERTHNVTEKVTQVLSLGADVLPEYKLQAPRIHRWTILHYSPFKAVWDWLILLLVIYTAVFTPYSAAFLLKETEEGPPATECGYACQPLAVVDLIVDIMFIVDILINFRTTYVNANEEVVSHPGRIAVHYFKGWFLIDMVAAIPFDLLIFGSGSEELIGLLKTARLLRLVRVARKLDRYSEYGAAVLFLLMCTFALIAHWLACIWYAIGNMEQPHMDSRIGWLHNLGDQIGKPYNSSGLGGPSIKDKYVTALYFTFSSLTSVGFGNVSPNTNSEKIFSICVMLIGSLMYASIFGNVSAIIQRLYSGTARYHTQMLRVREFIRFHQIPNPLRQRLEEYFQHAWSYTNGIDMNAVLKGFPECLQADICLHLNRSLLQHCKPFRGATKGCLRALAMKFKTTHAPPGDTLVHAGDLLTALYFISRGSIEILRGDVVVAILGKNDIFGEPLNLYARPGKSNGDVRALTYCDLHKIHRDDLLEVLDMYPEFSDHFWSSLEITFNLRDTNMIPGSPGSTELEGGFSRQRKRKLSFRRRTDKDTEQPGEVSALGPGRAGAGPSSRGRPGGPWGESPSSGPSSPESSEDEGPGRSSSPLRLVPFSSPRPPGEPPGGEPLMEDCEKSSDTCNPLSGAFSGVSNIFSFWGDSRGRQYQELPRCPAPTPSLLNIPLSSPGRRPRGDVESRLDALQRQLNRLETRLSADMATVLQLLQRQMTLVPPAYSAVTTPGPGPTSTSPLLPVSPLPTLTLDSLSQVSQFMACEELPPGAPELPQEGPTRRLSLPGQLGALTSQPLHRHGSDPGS
Method in brief: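 hERG tail current inhibition recorded on a plate-based planar patch clamp system; IC50 reported.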

| SMILES | Activity [4] [%] | Activity [8] [%] | fraction unbound [10] | IC50 (Estrogen receptor [12]) [nM] | IC50 (Estrogen receptor [14]) [nM] | Emax [15] [%] | hepatocyte CLint [17] [µL/min/1e6 cells] | logD [18] | hepatocyte CLint [19] [µL/min/1e6 cells] | IC50 [20] [nM] | further results |
| --- | --- | --- | --- | --- | --- | --- | --- | --- | --- | --- | --- |
| COc1cc(NC2CN(CCCF)C2)ccc1[C@@H]1c2ccc3[nH]ncc3c2C[C@@H](C)N1CC1(F)CC1 | 84 | 89 | 0.34 | 0.316 | 7.94 | 96 | 7 | – | – | – | pKa [1]: 8.7; clearance [2]: 125 mL/min/kg; inhibition (INH) (Cytochrome P450 1A2): Not Active; IC50 (Cytochrome P450 3A4): 11000 nM; Vd [3]: 71 L/kg; solubility at 24 h [5]: > 900 µM; fraction unbound [6]: 0.51; inhibition (INH) (Cytochrome P450 2C19): Not Active; bioavailability [7]: 3%; IC50 (Cytochrome P450 2D6): 1200 nM; pKa [9]: 7.8; inhibition (INH) (Cytochrome P450 2C9): Not Active; fraction unbound [11]: 0.22; fraction unbound [13]: 0.39; half-life [16]: 11 h |
| C[C@@H]1Cc2c(ccc3[nH]ncc23)[C@@H](c2ccc(OCCN3CC(CF)C3)cn2)N1CC(F)(F)F | 80 | 91 | 0.22 | 0.398 | 1.26 | 96 | 45 | 3 | 3 | – | – |
| C[C@]12CC[C@@H]3c4ccc(O)cc4C[C@@H](CCCCCCCCC[S+]([O-])CCCC(F)(F)C(F)(F)F)[C@H]3[C@@H]1CC[C@@H]2O (stereo partly drawn) | – | – | – | – | – | – | – | – | – | – | Activity (MCF7): Active; Activity (Mus musculus): Active |
| C[C@@H]1Cc2c(ccc3[nH]ncc23)[C@@](C)(c2ccc(NC3CN(CCCF)C3)cn2)N1CC(F)F | – | – | 0.1 | 1 | 10 | 96 | 114 | – | – | 13000 | – |
| C[C@@H]1Cc2c(ccc3[nH]ccc23)[C@@H](c2ccc(NC3CN(CCCF)C3)cn2)N1CC(F)(F)F | 85 | 98 | 0.073 | 0.158 | 3.16 | 98 | 10 | 3.2 | 3 | – | – |
| C[C@@H]1Cc2c(ccc3[nH]ncc23)[C@@H](c2ccc(N[C@H]3CCN(CCCF)C3)cn2)N1CC(F)(F)F | 104 | 95 | 0.18 | 0.126 | 2.51 | 99 | 22 | 3 | 5 | 13000 | – |
